The source made the active and inactive calls. No cut-off for these calls is given here.
Tests used:
Bcl-2-like protein 1 = Bcl-2-like protein 1 (Homo sapiens, UniProt Q07817); experiment: Displacement of FITC-BIM from recombinant human Bcl-XL expressed in Escherichia coli after 30 mins by fluorescence polarization assay
Summary of the method: (§1)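 Fluorescence polarization competition: serial compound dilutions in 20 mM Hepes-KOH pH 7.4, 150 mM NaCl with 50 nM FITC-BIM; after 5 min, E. coli-expressed recombinant protein added at 1 µM; polarization read after 30 min incubation. Triplicates; Ki from nonlinear regression of competitive binding curves.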

MEF [1] = experiment: Induction of apoptosis in Bak-deficient MEF assessed as appearance of fragmented nuclei and cell membrane blebbing after 24 hrs by DAPI staining; assay type: functional, cell-based; details: Mus musculus
Summary of the method: (§2)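 MEF wild-type or knockout clones (Bcl2, Bad, Bid, Bak, Bax, Bax/Bak) treated 24 h with compound (15 µM for single-concentration data) or 0.1% DMSO vehicle; apoptosis scored by fragmented nuclei and membrane blebbing. EC50 values are means of three experiments with s.d.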

MEF [2] = experiment: Induction of apoptosis in Bad-deficient MEF assessed as appearance of fragmented nuclei and cell membrane blebbing after 24 hrs by DAPI staining; assay type: functional, cell-based; details: Mus musculus; summary of the method: as §2
MEF [3] = experiment: Induction of apoptosis in Bcl2-deficient MEF assessed as appearance of fragmented nuclei and cell membrane blebbing after 24 hrs by DAPI staining; assay type: functional, cell-based; details: Mus musculus; summary of the method: as §2
MEF [4] = experiment: Induction of apoptosis in Bid-deficient MEF assessed as appearance of fragmented nuclei and cell membrane blebbing after 24 hrs by DAPI staining; assay type: functional, cell-based; details: Mus musculus; summary of the method: as §2
MEF [5] = experiment: Induction of apoptosis in Bax/Bak-deficient MEF assessed as appearance of fragmented nuclei and cell membrane blebbing after 24 hrs by DAPI staining; assay type: functional, cell-based; details: Mus musculus; summary of the method: as §2
MEF [6] = experiment: Induction of apoptosis in wild-type MEF assessed as appearance of fragmented nuclei and cell membrane blebbing after 24 hrs by DAPI staining; assay type: functional, cell-based; details: Mus musculus; summary of the method: as §2
MEF [7] = experiment: Induction of apoptosis in Bax-deficient MEF assessed as appearance of fragmented nuclei and cell membrane blebbing after 24 hrs by DAPI staining; assay type: functional, cell-based; details: Mus musculus; summary of the method: as §2
[8] = molecular target: Apoptosis regulator Bcl-2 (Homo sapiens, UniProt P10415); experiment: Displacement of FITC-BIM from recombinant human Bcl-2 expressed in Escherichia coli after 30 mins by fluorescence polarization assay; summary of the method: as §1
Chain of Apoptosis regulator Bcl-2 (P10415 whole entry): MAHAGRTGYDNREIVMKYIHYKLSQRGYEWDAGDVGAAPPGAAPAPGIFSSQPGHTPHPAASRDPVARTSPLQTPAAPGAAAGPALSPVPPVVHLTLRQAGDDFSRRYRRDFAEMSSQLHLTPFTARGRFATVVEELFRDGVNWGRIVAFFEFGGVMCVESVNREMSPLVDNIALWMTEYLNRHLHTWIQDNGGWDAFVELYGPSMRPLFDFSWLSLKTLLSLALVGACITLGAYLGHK

[9] = test system: Lewis lung carcinoma cell line; experiment: Antitumor activity against mouse LLC cells allografted in C57BL/6 mouse assessed as tumor growth inhibition at 60 mg/kg, ip administerd for 14 days measured on day 15 relative to control; details: read-out: TGI
MEF [10] = experiment: Induction of apoptosis in Bak-deficient MEF assessed as appearance of fragmented nuclei and cell membrane blebbing at 15 uM after 24 hrs by DAPI staining; assay type: functional, cell-based; details: Mus musculus; summary of the method: as §2
MEF [11] = experiment: Induction of apoptosis in Bid-deficient MEF assessed as appearance of fragmented nuclei and cell membrane blebbing at 15 uM after 24 hrs by DAPI staining; assay type: functional, cell-based; details: Mus musculus; summary of the method: as §2
MEF [12] = experiment: Induction of apoptosis in Bad-deficient MEF assessed as appearance of fragmented nuclei and cell membrane blebbing at 15 uM after 24 hrs by DAPI staining; assay type: functional, cell-based; details: Mus musculus; summary of the method: as §2
MEF [13] = experiment: Induction of apoptosis in Bcl2-deficient MEF assessed as appearance of fragmented nuclei and cell membrane blebbing at 15 uM after 24 hrs by DAPI staining; assay type: functional, cell-based; details: Mus musculus; summary of the method: as §2
MEF [14] = experiment: Induction of apoptosis in Bax-deficient MEF assessed as appearance of fragmented nuclei and cell membrane blebbing at 15 uM after 24 hrs by DAPI staining; assay type: functional, cell-based; details: Mus musculus; summary of the method: as §2
MEF [15] = experiment: Induction of apoptosis in Bax/Bak-deficient MEF assessed as appearance of fragmented nuclei and cell membrane blebbing at 15 uM after 24 hrs by DAPI staining; assay type: functional, cell-based; details: Mus musculus; summary of the method: as §2
MEF [16] = experiment: Induction of apoptosis in MEF assessed as appearance of fragmented nuclei and cell membrane blebbing at 15 uM after 24 hrs by DAPI staining; assay type: functional, cell-based; details: Mus musculus; summary of the method: as §2
[17] = test system: Lewis lung carcinoma cell line; experiment: Antitumor activity against mouse LLC cells allografted in BD2F mouse assessed as tumor growth inhibition at 1.25 mg/kg, ip administered every other day for 5 treatments relative to control; assay type: functional; details: route intraperitoneal, read-out: TGI
Mus musculus [18] = organism: Mus musculus; experiment: Toxicity in C57BL/6J mouse assessed as effect on heart; assay type: organism-based; details: in vivo
Mus musculus [19] = organism: Mus musculus; experiment: Toxicity in C57BL/6J mouse assessed as effect on femoral muscle; assay type: organism-based, Muscle tissue; details: in vivo
Mus musculus [20] = experiment: Toxicity in C57BL/6J mouse allografted with mouse LLC1 cells assessed as mortality at 1 mg/kg, ip qd administered from day 14 to 17 post tumor implantation measured during compound dosing; assay type: organism-based; parameters: dose 1 mg/kg, route intraperitoneal; details: in vivo
[21] = test system: Lewis lung carcinoma cell line; experiment: Antitumor activity against mouse LLC1 cells allografted in C57BL/6J mouse assessed as decrease in ratio of tumor burden to lung area at 1 mg/kg, ip qd administered from day 14 to 17 post tumor implantation measured on day 17 by hematoxylin and eosin staining-based microscopic analysis relative to control; assay type: functional; parameters: scale not given: the % may be the effect or the level left; details: route intraperitoneal
Summary of the method: (§3)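 LLC1 cells injected via tail vein on day 0; from day 14 to day 17 mice given intraperitoneal injection once daily at 1 mg/kg, vehicle 1% DMSO; euthanized day 17. Lungs inspected visually, and H&E-stained lung sections scored as tumor burden to lung area ratio versus vehicle controls.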

Mus musculus [22] = organism: Mus musculus; experiment: Toxicity in C57BL/6J mouse assessed as effect on lung; assay type: organism-based; details: in vivo
[23] = test system: Lewis lung carcinoma cell line; experiment: Antitumor activity against mouse LLC1 cells allografted in C57BL/6J mouse assessed as reduction of tumor lesions at 1 mg/kg, ip qd administered from day 14 to 17 post tumor implantation measured on day 17 by hematoxylin and eosin staining-based microscopic analysis; assay type: functional, organism-based; parameters: dose 1 mg/kg; summary of the method: as §3
MEF [24] = experiment: Induction of apoptosis in MEF assessed as appearance of cell membrane blebbing at 15 uM after 24 hrs by DAPI staining in presence of caspase inhibitor Ac-DEVD-CHO; assay type: functional, cell-based; details: Mus musculus
Summary of the method: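 MEF cells treated 24 h at 15 µM in presence of caspase inhibitor Ac-DEVD-CHO (10 µM); cell membrane blebbing assessed by microscopy.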

Mus musculus [25] = experiment: Toxicity in C57BL/6J mouse allografted with mouse LLC1 cells assessed as evidence of gross toxicity at 1 mg/kg, ip qd administered from day 14 to 17 post tumor implantation measured during compound dosing; assay type: organism-based; parameters: dose 1 mg/kg, route intraperitoneal; details: in vivo
Mus musculus [26] = experiment: Toxicity in C57BL/6J mouse allografted with mouse LLC1 cells assessed as evidence of behavioral side effect at 1 mg/kg, ip qd administered from day 14 to 17 post tumor implantation measured during compound dosing; assay type: organism-based; parameters: dose 1 mg/kg, route intraperitoneal; details: in vivo
Mus musculus [27] = experiment: Toxicity in C57BL/6J mouse allografted with mouse LLC1 cells assessed as change in body weight at 1 mg/kg, ip qd administered from day 14 to 17 post tumor implantation measured during compound dosing; assay type: organism-based; parameters: dose 1 mg/kg, route intraperitoneal; details: in vivo
[28] = Cytotoxicity against C57BL/6J mouse primary splenocytes assessed as effect on apoptosis rate at 10 uM after 72 hrs by DAPI staining; assay type: cell-based; details: splenocyte
Summary of the method: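 Primary splenocytes exposed 72 hours to 10 µM; apoptosis rate determined by counting apoptotic nuclei; mean with s.d. reported.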

Mus musculus [29] = experiment: In vivo activation of Bax in mouse LLC1 cells allografted in C57BL/6J mouse at 1 mg/kg, ip qd administered from day 14 to 17 post tumor implantation measured on day 17 by immunoprecipitation assay; assay type: functional, organism-based; parameters: dose 1 mg/kg
Summary of the method: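 Mice carrying tail-vein-injected LLC1 lung tumors received 1 mg/kg intraperitoneally once daily days 14–17 (vehicle 1% DMSO); on day 17 lung lysates were immunoprecipitated with conformation-specific anti-BAX 6A7 antibody to detect activated BAX.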

Chain of Bcl-2-like protein 1 (Q07817 whole entry): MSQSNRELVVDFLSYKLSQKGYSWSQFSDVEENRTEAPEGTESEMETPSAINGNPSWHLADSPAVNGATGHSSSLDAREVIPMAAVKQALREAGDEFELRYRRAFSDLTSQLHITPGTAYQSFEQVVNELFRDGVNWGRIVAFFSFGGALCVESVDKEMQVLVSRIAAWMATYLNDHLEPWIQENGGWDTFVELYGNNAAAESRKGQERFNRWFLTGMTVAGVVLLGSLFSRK

Row | Structure (SMILES) | Ki (Bcl-2-like protein 1) [µM] | Ki [8] [µM] | Activity (MEF [10]) | Activity (MEF [11]) | Activity (MEF [12]) | Activity (MEF [13]) | Activity (MEF [14]) | Activity (MEF [15]) | Activity (MEF [16]) | other results
1 | CCOc1ccccc1N/N=C1/C(=O)N(c2nc(-c3ccccc3)cs2)N=C1C | > 100 | 3 | – | – | – | – | – | – | – | EC50 (MEF [1]): 6 µM; EC50 (MEF [2]): 3.5 µM; EC50 (MEF [3]): 3.2 µM; EC50 (MEF [4]): 4 µM; EC50 (MEF [5]): > 50 µM; EC50 (MEF [6]): 7.7 µM; EC50 (MEF [7]): > 50 µM
2 | O=P1(N(CCCl)CCCl)NCCCO1 (stereo not drawn) [CYCLOPHOSPHAMIDE ANHYDROUS] | – | – | – | – | – | – | – | – | – | inhibition in vivo at 60 mg/kg [9]: 40%
3 | CCOc1ccccc1N/N=C1\C(=O)N(c2cc(O)cc(-c3cccc(N)c3)c2)N=C1C | > 100 | > 100 | Active | Active | Active | Active | Active | inactive | Active | –
4 | CC1=NN(c2cc(O)cc(-c3ccc(N(C)C)cc3)c2)C(=O)/C1=N\Nc1ccc2ccccc2c1 | 3.4 | 33.9 | Active | Active | Active | Active | inactive | inactive | Active | –
5 | CC1=NN(c2nc(-c3ccccc3)cs2)C(=O)/C1=C/c1ccc(-c2ccccc2)cc1 | 3.1 | 1.6 | Active | Active | Active | Active | Active | inactive | Active | –
6 | CCOc1ccccc1N/N=C1\C(=O)N(c2cc(O)cc(-c3ccc(C(C)C)cc3)c2)N=C1C | 15.5 | 1.9 | Active | Active | Active | Active | Active | inactive | Active | –
7 | CCOc1ccccc1N/N=C1\C(=O)N(c2cc(O)cc(-c3ccccc3)c2)N=C1C | > 100 | > 100 | Active | Active | Active | Active | inactive | inactive | Active | –
8 | CCOc1ccccc1C(=O)C(=O)C1C(=O)N(c2nc(-c3ccccc3)cs2)N=C1C (stereo not drawn) | > 100 | > 100 | – | – | – | – | – | inactive | inactive | –
9 | CCOc1ccccc1N/N=C1\C(=O)N(c2cccc(-c3ccc(N(C)C)cc3)c2)N=C1C | > 100 | 4.2 | Active | Active | Active | Active | Active | inactive | Active | –
10 | CCOc1ccccc1N/N=C1\C(=O)N(c2cc(O)cc(-c3cccs3)c2)N=C1C | > 100 | > 100 | – | – | – | – | – | inactive | inactive | –
11 | CC1=NN(c2nc(-c3ccccc3)cs2)C(=O)/C1=C/c1ccccc1 | 2.4 | 1.9 | Active | Active | Active | Active | Active | inactive | Active | –
12 | CCOc1ccccc1CC(=O)C1C(=O)N(c2nc(-c3ccccc3)cs2)N=C1C (stereo not drawn) | > 100 | > 100 | – | – | – | – | – | inactive | inactive | –
13 | CC1=NN(c2nc(-c3ccccc3)cs2)C(=O)/C1=C/C(c1ccccc1)c1ccccc1 | > 100 | 1.6 | Active | Active | Active | Active | Active | inactive | Active | –
14 | CC1=NN(c2nc(-c3ccccc3)cs2)C(=O)/C1=C/c1ccc2ccccc2c1 | 3.4 | 2 | Active | Active | Active | Active | Active | inactive | Active | –
15 | CC1=NN(c2nc(-c3ccccc3)cs2)C(=O)/C1=C/c1ncc[nH]1 | 6.8 | 2 | Active | Active | Active | Active | Active | inactive | Active | –
16 | CCOc1ccccc1N/N=C1\C(=O)N(c2cc(O)cc(-c3ccncc3)c2)N=C1C | 30.9 | > 100 | Active | Active | Active | Active | inactive | inactive | Active | –
17 | COc1cccc2c1C(=O)c1c(O)c3c(c(O)c1C2=O)C[C@@](O)(C(=O)CO)C[C@@H]3O[C@H]1C[C@H](N)[C@H](O)[C@H](C)O1 [DOXORUBICIN] | – | – | – | – | – | – | – | – | – | inhibition in vivo at 1.25 mg/kg [17]: 40%
18 | CCOc1ccccc1N/N=C1\C(=O)N(c2cc(O)cc(-c3ccc(N(C)C)cc3)c2)N=C1C | > 100 | 12 | – | – | – | – | – | – | – | Activity (Mus musculus [18]): Non-toxic; Activity (Mus musculus [19]): Non-toxic; EC50 (MEF [1]): 1.3 µM; Activity (Mus musculus [20]): Non-toxic; Activity [21]: 50%; EC50 (MEF [2]): 0.8 µM; Activity (Mus musculus [22]): Non-toxic; Activity [23]: Active; EC50 (MEF [3]): 0.6 µM; Activity (MEF [24]): inactive; Activity (Mus musculus [25]): Non-toxic; Activity (Mus musculus [26]): Non-toxic; EC50 (MEF [4]): 0.7 µM; EC50 (MEF [5]): > 50 µM; EC50 (MEF [6]): 1.1 µM; EC50 (MEF [7]): > 50 µM; Activity (Mus musculus [27]): Non-toxic; Activity [28]: Non-toxic; Activity (Mus musculus [29]): Active

Source: ChEMBL document CHEMBL3414479, “Structure-based lead optimization and biological evaluation of BAX direct activators as novel potential anticancer agents” (J Med Chem, 2015)
